From PubChem BioAssay
HSF1 inh – HSF1 inhibitors in luciferase reporter cells, primary screen, cell-based, NIH3T3, luminescence | NIH3T3-HGL HSE-luciferase, MG132-induced, luminescence 8 h; hits give low values | activity change, negative = inhibition, % at 7.5 µM (by protocol) | 300,000 tested, 0.77% active | AID 2098, 2009;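 active means more than half of replicate wells show activity change below -50%, luminescence cut by over half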;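 further: luciferase reports HSF-1 transcriptional activity via heat shock element; 0% = median of DMSO wells and -100% = zero luminescence signal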
core dimer inh – inhibitors of HCV core protein dimerization, primary screen, biochemical, TR-FRET, high-throughput; TR-FRET GST/Flag-core106 dimerization, 1536-well; inhibition, % at 5 µM; 300,000 tested, 0.33% active;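 active means inhibition above the mean of all tested compounds plus 3 SD, set per screening campaign, cut at about 45% in these data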
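Material: GST/Flag-tagged HCV core106 proteins. Incubation: 4 h, 22.5 °C incubation. Read-out basis: inhibition (%) from 671 over 617 nm ratio. Measured by: TR-FRET, excitation 340 nm, emission 617 and 671 nm.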
ALR inh – inhibitors of human ALR sulfhydryl oxidase, primary screen, biochemical, H2O2 detection, HRP-luminol luminescence, single point; FAD-linked sulfhydryl oxidase ALR (Homo sapiens), P55789; purified ALR, DTT oxidation; inhibition, % (test concentration not listed); 290,000 tested, 3.8% active; AID 485317, 2010;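 active means mean replicate inhibition above about 79%, with every replicate also reaching it, limit read from the data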
Target sequence (P55789 whole entry, looked up): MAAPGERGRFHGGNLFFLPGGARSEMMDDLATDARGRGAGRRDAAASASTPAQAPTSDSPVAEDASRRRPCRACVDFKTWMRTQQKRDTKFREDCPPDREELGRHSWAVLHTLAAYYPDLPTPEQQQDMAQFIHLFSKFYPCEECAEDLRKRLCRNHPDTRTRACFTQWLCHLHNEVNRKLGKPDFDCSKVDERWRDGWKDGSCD
AI-2 QS mod – Vibrio harveyi AI-2 quorum sensing modulators, primary screen, JMH597 strain, luminescence/OD600 ratio; activity change, % at 7.5 µM; Vibrio harveyi JMH597 AI-2 luminescence/OD600 ratio, 9 h; hits give low values; strain lacks LuxN and CqsS sensors; 0 = neutral-control median; 300,000 tested, 0.4% active; AID 2094, 2009; in the data active means activity change below about -75%, passing the limit was not always enough;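 further: luminescence divided by OD600 gain over 9 h not by final OD600 alone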
HSF-1 act – HSF-1 activators, primary screen, NIH3T3-HGL cells, MG132 stress, luminescence, single point. NIH3T3-HGL HSF-1 luciferase reporter, 8 h; 100% = twice DMSO control signal. activation, % at 9 µM. 300,000 tested, 1.7% active. AID 504408, 2011;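 active means mean replicate activation of at least 50% with a set share of replicates each reaching 50%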;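 further: 0% = median of the neutral control wells and 100% = twice that signal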
PHOSPHO1 inh – PubChem AID 1565 | Phosphoethanolamine/phosphocholine phosphatase (Homo sapiens), Q8TCT1 | recombinant PHOSPHO1, absorbance phosphatase assay | inhibition, % at 13.3 µM | 290,000 tested, 1.1% active; in the data active means inhibition above about 60%
Target sequence (Q8TCT1 whole entry, looked up): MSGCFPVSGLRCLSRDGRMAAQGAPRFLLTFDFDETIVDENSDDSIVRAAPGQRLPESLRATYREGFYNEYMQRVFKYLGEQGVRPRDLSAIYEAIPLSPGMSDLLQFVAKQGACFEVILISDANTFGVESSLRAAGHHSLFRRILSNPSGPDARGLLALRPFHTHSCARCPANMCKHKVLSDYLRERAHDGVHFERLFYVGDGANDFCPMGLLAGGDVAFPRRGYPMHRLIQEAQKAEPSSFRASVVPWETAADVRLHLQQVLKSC
Starred values were filed as active, the others as inactive; x = no result given. Rows were chosen to be rich in hits. Some 6.8% of all compounds tested hit in one or more screens of this group.

SMILES	HSF1 inh	core dimer inh	ALR inh	AI-2 QS mod	HSF-1 act	PHOSPHO1 inh
Clc1ccc(OCc2cc(-c3ccccc3)no2)c(Cl)c1	-7	0	-4	26	-23	47
COc1ccc(-c2n[nH]c(=S)n2-c2ccc(C)cc2C)cc1	-6	8	46	-8	-9	-60
O=C(O)c1cc([N+](=O)[O-])ccc1Nc1ccccc1	5	-6	9	25	-5	-4
O=C(CSCc1ccc([N+](=O)[O-])cc1)NN=C1CCCCCC1	-3	-9	88*	-1	27	0
O=C(Cc1coc2ccc3ccccc3c12)N1CCc2ccccc21	14	9	-9	28	-1	15
CC(CCc1ccccc1)NC(=O)CN1C(=O)NC2(CCCCC2)C1=O (configuration not stated)	1	-3	-5	5	-4	16
CC1Cc2ccccc2N1C(=O)C12CCC(C)(C(=O)C1)C2(C)C (configuration not stated)	-63*	0	-17	17	-71	55
CSc1c(SCc2ccccc2)cnn(-c2ccccc2)c1=O	16	-81	-3	5	15	-17
Fc1ccc(Nc2ccnc(Nc3ccc(F)cc3)n2)cc1	32	-7	-4	7	72*	-12
CCOc1cccc2cc(-c3csc(NC(=O)CCC(=O)N4CCC(C)CC4)n3)c(=O)oc12	-6	-6	0	-5	0	-14
CCOC(=O)c1oc2cccc(O)c2c1CN(Cc1ccccc1)C(C)=O	3	-2	85*	12	-4	14
COc1ccc(CCN=C(NS(=O)(=O)c2ccccc2)c2ccccc2)cc1OC	9	1	-2	10	59*	32
O=C(c1ccc(Br)cc1)c1cn[nH]c1-c1ccccc1O	10	0	8	-81*	3	23
CNc1nc(N)c(C(=O)C23CC4CC(CC(C4)C2)C3)s1	-6	-3	98*	16	3	26
O=C(c1cccc(Cl)c1)C1CCCN(C(=O)c2ccoc2)C1 (configuration not stated)	5	-4	37	15	-5	20
CCn1c(C)nc2cc(C(=O)N/N=C/c3ccc(O)cc3)ccc21	-14	1	99*	8	-32	-4
COc1cc(C(=O)OCC(=O)NCc2ccc(F)cc2)ccc1OCC(C)C	-6	-1	0	0	15	x
CC(C)C(=O)N(c1cc2sc(=O)oc2c2ccccc12)S(=O)(=O)c1cccs1	x	-2	-17	16	x	92*
O=C1CSCN1c1ccc(Cl)c(Cl)c1	-1	-2	98*	10	7	-13
COc1ccc(C(=O)O/N=C(\N)c2ccccn2)cc1	-75*	0	x	16	-78	32
O=C(c1ccc(OC2CCN(CCc3ccccc3)CC2)cc1)N1CCCC(O)C1 (configuration not stated)	-1	-3	-14	14	7	23
CC[C@@H](C)[C@H](NC(=O)OC(C)(C)C)c1nnc(S(=O)(=O)Cc2cc(C)ccc2C)o1	-66*	-1	35	12	-65	0
CCOc1ccccc1/C=C/C(=O)c1ccc(Cl)cc1	30	2	x	11	69*	6
COCCNC(=S)Nc1ccccn1	-2	-1	0	31	18	6
COc1cc(OC)c(C(=O)OCC(=O)Nc2ccccc2Cl)cc1OC	-3	6	-8	17	0	28
SMILES	HSF1 inh	core dimer inh	ALR inh	AI-2 QS mod	HSF-1 act	PHOSPHO1 inh
C=CCn1c(SCC(=O)Nc2ccc(S(N)(=O)=O)cc2)nnc1-c1cnccn1	-1	7	-46	10	13	21
CC(=O)c1cccc(S(=O)(=O)N2CCC(C(=O)Oc3ccc(-c4nnco4)cc3)CC2)c1	x	x	18	x	x	x
COc1cc(/C=N/NC(=O)CSCc2ccc([N+](=O)[O-])cc2)cc(OC)c1OC	4	-3	98*	14	-6	0
O=C(Cc1c[nH]c2ccccc12)N/N=C/c1ccc(F)cc1	2	3	-3	-49	3	6
CN1/C(=C/C2CC(=O)NC2=O)C(C)(C)c2ccccc21 (configuration not stated)	x	-1	98*	x	x	26
COc1ccc(F)cc1C(=O)C1CCCN(Cc2cnc(N3CCCC3)s2)C1 (configuration not stated)	5	-4	-2	0	-8	40
CC(C)=CC(=O)N1CCCC(N2CCN(c3ccccc3C)CC2)C1 (configuration not stated)	-1	2	x	6	7	40
O=C(CSc1ncccn1)N1CCN(C(c2ccccc2)c2ccccc2)CC1	14	4	-27	9	11	86*
COC(=O)C1(NC(=O)NC2CCCCC2)CCCCC1	-10	4	-2	34	-2	-4
COc1cc(C(c2c(C)[nH][nH]c2=O)c2c(C)[nH][nH]c2=O)ccc1OCc1ccc([N+](=O)[O-])cc1	140	11	-6	16	205*	-24
Cc1ccc(S(=O)(=O)N2CC(O)C[C@H]2C(=O)OCC(=O)Nc2ccc(N3CCCCC3)cc2)cc1C (some centres not stated)	-8	1	x	16	12	x
O=C(O)c1cc(N/N=C/C=C/c2ccccc2)ccc1Cl	5	-7	99*	25	10	-64
Cc1ccc(S(=O)(=O)Oc2ccc(/C=N/NC(=O)c3cccnc3)cc2)cc1	2	5	-4	3	4	6
CCOC(=O)[C@@H]1[C@H]2COc3ccc(Br)cc3[C@H]2N2C(=O)N(c3cccc(Cl)c3)C(=O)[C@]12C	12	11	-6	26	22	-19
COc1ccccc1CCC(=O)OCC(=O)Nc1ccc(C(N)=O)cc1	-7	5	-1	6	9	2
O=S(=O)(Nc1nc2ccccc2nc1Cl)c1ccc(Br)cc1	-54*	19	45	62	-64	21
OCCNc1nc(-c2ccccc2)nc2c1oc1ccccc12	2	-6	-3	5	-4	37
CC1CCN(CCc2nc3cc(NC(=O)COc4ccccc4)ccc3n2C)CC1	39	-3	-6	11	41	23
O=S(=O)(Nc1ccc(O)c2ccccc12)c1cccs1	7	5	99*	19	27	45
